Results from ChEMBL document CHEMBL5058577, “EUbOPEN Chemogenomics Library 2 (Multiplex)” (2022).

Test system: HEK-293T
Assay: Multiplex assay against HEK293T
Type: toxicity, cell-based
Settings: human
Method in brief: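 Cells stained live at seeding with Hoechst33342, BioTracker Green Microtubule Cytoskeleton Dye, MitoTracker Red and Annexin V Alexa Fluor 680 were imaged on a CQ1 microscope at 37°C and 5% CO2 after compound addition. Their classification by CellPathfinder machine-learning gating ran from Hoechst high-intensity objects versus normal cells, to healthy, pyknosed or fragmented nuclei among normal cells, to mitotic or apoptotic among pyknosed cells. Tubulin, mitochondrial-mass and membrane-permeability phenotypes are per cents of healthy-nucleus cells.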

[1] = 12 h, 1 µM, compound concentration 1 uM, replicate 1
[2] = 12 h, 1 µM, compound concentration 1 uM, replicate 2
[3] = 12 h, 10 µM, compound concentration 10 uM, replicate 1
[4] = 12 h, 10 µM, compound concentration 10 uM, replicate 2
[5] = 24 h, 1 µM, compound concentration 1 uM, replicate 1
[6] = 24 h, 1 µM, compound concentration 1 uM, replicate 2
[7] = 24 h, 10 µM, compound concentration 10 uM, replicate 1
[8] = 24 h, 10 µM, compound concentration 10 uM, replicate 2
[9] = 48 h, 1 µM, compound concentration 1 uM, replicate 1
[10] = 48 h, 1 µM, compound concentration 1 uM, replicate 2
[11] = 48 h, 10 µM, compound concentration 10 uM, replicate 1
[12] = 48 h, 10 µM, compound concentration 10 uM, replicate 2

Compound: CCCN1CCC[C@@H]2Cc3n[nH]cc3C[C@H]21.Cl [QUINPIROLE HYDROCHLORIDE]
- Population Apoptotic (%) [1]: 32%
- Population Fragmented Nuclei (%) [1]: 6%
- Population Healthy Nuclei (%) [1]: 84%
- Population Hoechst High Intensity Objects (%) [1]: 6%
- Population Membrane Permeable-Phenotype (%) [1]: 0%
- Population Mitochondria Different-Phenotype (%) [1]: 37%
- Population Mitotic Cells (%) [1]: 67%
- Population Normal (%) [1]: 93%
- Population Pyknosed Nuclei (%) [1]: 9%
- Population Tubulin-Different-Phenotype (%) [1]: 22%
- Total Cell Count [1]: 447
- Population Apoptotic (%) [2]: 63%
- Population Fragmented Nuclei (%) [2]: 4%
- Population Healthy Nuclei (%) [2]: 82%
- Population Hoechst High Intensity Objects (%) [2]: 3%
- Population Mitochondria Different-Phenotype (%) [2]: 67%
- Population Mitotic Cells (%) [2]: 36%
- Population Normal (%) [2]: 96%
- Population Pyknosed Nuclei (%) [2]: 12%
- Population Tubulin-Different-Phenotype (%) [2]: 26%
- Total Cell Count [2]: 294
- Population Apoptotic (%) [3]: 55%
- Population Fragmented Nuclei (%) [3]: 11%
- Population Healthy Nuclei (%) [3]: 72%
- Population Hoechst High Intensity Objects (%) [3]: 9%
- Population Membrane Permeable-Phenotype (%) [3]: 0%
- Population Mitochondria Different-Phenotype (%) [3]: 53%
- Population Mitotic Cells (%) [3]: 44%
- Population Normal (%) [3]: 90%
- Population Pyknosed Nuclei (%) [3]: 15%
- Population Tubulin-Different-Phenotype (%) [3]: 40%
- Total Cell Count [3]: 381
- Population Apoptotic (%) [4]: 46%
- Population Fragmented Nuclei (%) [4]: 5%
- Population Healthy Nuclei (%) [4]: 78%
- Population Hoechst High Intensity Objects (%) [4]: 5%
- Population Mitochondria Different-Phenotype (%) [4]: 69%
- Population Mitotic Cells (%) [4]: 53%
- Population Normal (%) [4]: 94%
- Population Pyknosed Nuclei (%) [4]: 16%
- Population Tubulin-Different-Phenotype (%) [4]: 26%
- Total Cell Count [4]: 312
- Population Apoptotic (%) [5]: 30%
- Population Fragmented Nuclei (%) [5]: 12%
- Population Healthy Nuclei (%) [5]: 79%
- Population Hoechst High Intensity Objects (%) [5]: 3%
- Population Membrane Permeable-Phenotype (%) [5]: 0%
- Population Mitochondria Different-Phenotype (%) [5]: 17%
- Population Mitotic Cells (%) [5]: 70%
- Population Normal (%) [5]: 96%
- Population Pyknosed Nuclei (%) [5]: 8%
- Population Tubulin-Different-Phenotype (%) [5]: 14%
- Total Cell Count [5]: 600
- Population Apoptotic (%) [6]: 29%
- Population Fragmented Nuclei (%) [6]: 8%
- Population Healthy Nuclei (%) [6]: 81%
- Population Hoechst High Intensity Objects (%) [6]: 2%
- Population Mitochondria Different-Phenotype (%) [6]: 37%
- Population Normal (%) [6]: 97%
- Population Pyknosed Nuclei (%) [6]: 9%
- Population Tubulin-Different-Phenotype (%) [6]: 16%
- Total Cell Count [6]: 390
- Population Apoptotic (%) [7]: 45%
- Population Fragmented Nuclei (%) [7]: 10%
- Population Healthy Nuclei (%) [7]: 77%
- Population Hoechst High Intensity Objects (%) [7]: 4%
- Population Membrane Permeable-Phenotype (%) [7]: 0%
- Population Mitochondria Different-Phenotype (%) [7]: 38%
- Population Mitotic Cells (%) [7]: 54%
- Population Normal (%) [7]: 95%
- Population Pyknosed Nuclei (%) [7]: 11%
- Population Tubulin-Different-Phenotype (%) [7]: 27%
- Total Cell Count [7]: 529
- Population Apoptotic (%) [8]: 43%
- Population Fragmented Nuclei (%) [8]: 7%
- Population Healthy Nuclei (%) [8]: 78%
- Population Hoechst High Intensity Objects (%) [8]: 2%
- Population Mitochondria Different-Phenotype (%) [8]: 43%
- Population Mitotic Cells (%) [8]: 56%
- Population Normal (%) [8]: 97%
- Population Pyknosed Nuclei (%) [8]: 13%
- Population Tubulin-Different-Phenotype (%) [8]: 13%
- Total Cell Count [8]: 406
- Population Apoptotic (%) [9]: 21%
- Population Fragmented Nuclei (%) [9]: 16%
- Population Healthy Nuclei (%) [9]: 76%
- Population Hoechst High Intensity Objects (%) [9]: 1%
- Population Membrane Permeable-Phenotype (%) [9]: 1%
- Population Mitochondria Different-Phenotype (%) [9]: 9%
- Population Mitotic Cells (%) [9]: 78%
- Population Normal (%) [9]: 98%
- Population Pyknosed Nuclei (%) [9]: 6%
- Population Tubulin-Different-Phenotype (%) [9]: 10%
- Total Cell Count [9]: 1105
- Population Apoptotic (%) [10]: 33%
- Population Fragmented Nuclei (%) [10]: 11%
- Population Healthy Nuclei (%) [10]: 84%
- Population Hoechst High Intensity Objects (%) [10]: 2%
- Population Mitochondria Different-Phenotype (%) [10]: 19%
- Population Mitotic Cells (%) [10]: 66%
- Population Pyknosed Nuclei (%) [10]: 4%
- Population Tubulin-Different-Phenotype (%) [10]: 8%
- Total Cell Count [10]: 649
- Population Apoptotic (%) [11]: 40%
- Population Fragmented Nuclei (%) [11]: 15%
- Population Healthy Nuclei (%) [11]: 78%
- Population Hoechst High Intensity Objects (%) [11]: 2%
- Population Membrane Permeable-Phenotype (%) [11]: 1%
- Population Mitochondria Different-Phenotype (%) [11]: 23%
- Population Mitotic Cells (%) [11]: 59%
- Population Normal (%) [11]: 97%
- Population Pyknosed Nuclei (%) [11]: 6%
- Population Tubulin-Different-Phenotype (%) [11]: 15%
- Total Cell Count [11]: 772
- Population Apoptotic (%) [12]: 33%
- Population Fragmented Nuclei (%) [12]: 13%
- Population Healthy Nuclei (%) [12]: 80%
- Population Hoechst High Intensity Objects (%) [12]: 1%
- Population Membrane Permeable-Phenotype (%) [12]: 0%
- Population Mitochondria Different-Phenotype (%) [12]: 28%
- Population Mitotic Cells (%) [12]: 66%
- Population Normal (%) [12]: 98%
- Population Tubulin-Different-Phenotype (%) [12]: 13%
- Total Cell Count [12]: 654

Compound: Cl.Clc1ccc2nsnc2c1NC1=NCCN1 [TIZANIDINE HYDROCHLORIDE]
- Population Apoptotic (%) [1]: 39%
- Population Fragmented Nuclei (%) [1]: 9%
- Population Healthy Nuclei (%) [1]: 80%
- Population Hoechst High Intensity Objects (%) [1]: 8%
- Population Membrane Permeable-Phenotype (%) [1]: 0%
- Population Mitochondria Different-Phenotype (%) [1]: 36%
- Population Mitotic Cells (%) [1]: 60%
- Population Normal (%) [1]: 91%
- Population Pyknosed Nuclei (%) [1]: 9%
- Population Tubulin-Different-Phenotype (%) [1]: 26%
- Total Cell Count [1]: 474
- Population Apoptotic (%) [2]: 44%
- Population Fragmented Nuclei (%) [2]: 2%
- Population Healthy Nuclei (%) [2]: 83%
- Population Hoechst High Intensity Objects (%) [2]: 9%
- Population Mitochondria Different-Phenotype (%) [2]: 62%
- Population Mitotic Cells (%) [2]: 55%
- Population Normal (%) [2]: 90%
- Population Pyknosed Nuclei (%) [2]: 13%
- Population Tubulin-Different-Phenotype (%) [2]: 20%
- Total Cell Count [2]: 373
- Population Apoptotic (%) [3]: 30%
- Population Fragmented Nuclei (%) [3]: 9%
- Population Healthy Nuclei (%) [3]: 80%
- Population Hoechst High Intensity Objects (%) [3]: 6%
- Population Membrane Permeable-Phenotype (%) [3]: 0%
- Population Mitochondria Different-Phenotype (%) [3]: 45%
- Population Mitotic Cells (%) [3]: 70%
- Population Normal (%) [3]: 93%
- Population Pyknosed Nuclei (%) [3]: 9%
- Population Tubulin-Different-Phenotype (%) [3]: 32%
- Total Cell Count [3]: 450
- Population Apoptotic (%) [4]: 46%
- Population Fragmented Nuclei (%) [4]: 7%
- Population Healthy Nuclei (%) [4]: 79%
- Population Hoechst High Intensity Objects (%) [4]: 4%
- Population Mitochondria Different-Phenotype (%) [4]: 67%
- Population Mitotic Cells (%) [4]: 53%
- Population Normal (%) [4]: 95%
- Population Pyknosed Nuclei (%) [4]: 13%
- Population Tubulin-Different-Phenotype (%) [4]: 27%
- Total Cell Count [4]: 343
- Population Apoptotic (%) [5]: 32%
- Population Fragmented Nuclei (%) [5]: 11%
- Population Healthy Nuclei (%) [5]: 79%
- Population Hoechst High Intensity Objects (%) [5]: 4%
- Population Membrane Permeable-Phenotype (%) [5]: 0%
- Population Mitochondria Different-Phenotype (%) [5]: 20%
- Population Mitotic Cells (%) [5]: 67%
- Population Normal (%) [5]: 95%
- Population Pyknosed Nuclei (%) [5]: 8%
- Population Tubulin-Different-Phenotype (%) [5]: 17%
- Total Cell Count [5]: 597
- Population Apoptotic (%) [6]: 45%
- Population Fragmented Nuclei (%) [6]: 10%
- Population Healthy Nuclei (%) [6]: 80%
- Population Hoechst High Intensity Objects (%) [6]: 5%
- Population Mitochondria Different-Phenotype (%) [6]: 38%
- Population Mitotic Cells (%) [6]: 54%
- Population Normal (%) [6]: 94%
- Population Tubulin-Different-Phenotype (%) [6]: 15%
- Total Cell Count [6]: 434
- Population Apoptotic (%) [7]: 32%
- Population Fragmented Nuclei (%) [7]: 11%
- Population Healthy Nuclei (%) [7]: 78%
- Population Hoechst High Intensity Objects (%) [7]: 5%
- Population Membrane Permeable-Phenotype (%) [7]: 1%
- Population Mitochondria Different-Phenotype (%) [7]: 23%
- Population Mitotic Cells (%) [7]: 67%
- Population Normal (%) [7]: 94%
- Population Pyknosed Nuclei (%) [7]: 9%
- Population Tubulin-Different-Phenotype (%) [7]: 18%
- Total Cell Count [7]: 621
- Population Apoptotic (%) [8]: 29%
- Population Fragmented Nuclei (%) [8]: 10%
- Population Healthy Nuclei (%) [8]: 81%
- Population Hoechst High Intensity Objects (%) [8]: 6%
- Population Membrane Permeable-Phenotype (%) [8]: 0%
- Population Mitochondria Different-Phenotype (%) [8]: 46%
- Population Mitotic Cells (%) [8]: 70%
- Population Normal (%) [8]: 93%
- Population Pyknosed Nuclei (%) [8]: 7%
- Total Cell Count [8]: 443
- Population Apoptotic (%) [9]: 17%
- Population Fragmented Nuclei (%) [9]: 16%
- Population Healthy Nuclei (%) [9]: 77%
- Population Hoechst High Intensity Objects (%) [9]: 2%
- Population Membrane Permeable-Phenotype (%) [9]: 3%
- Population Mitochondria Different-Phenotype (%) [9]: 13%
- Population Mitotic Cells (%) [9]: 82%
- Population Normal (%) [9]: 97%
- Population Pyknosed Nuclei (%) [9]: 6%
- Population Tubulin-Different-Phenotype (%) [9]: 10%
- Total Cell Count [9]: 1005
- Population Apoptotic (%) [10]: 33%
- Population Fragmented Nuclei (%) [10]: 14%
- Population Healthy Nuclei (%) [10]: 79%
- Population Hoechst High Intensity Objects (%) [10]: 3%
- Population Membrane Permeable-Phenotype (%) [10]: 1%
- Population Mitochondria Different-Phenotype (%) [10]: 19%
- Population Mitotic Cells (%) [10]: 66%
- Population Normal (%) [10]: 96%
- Population Tubulin-Different-Phenotype (%) [10]: 7%
- Total Cell Count [10]: 661
- Population Apoptotic (%) [11]: 24%
- Population Fragmented Nuclei (%) [11]: 19%
- Population Healthy Nuclei (%) [11]: 74%
- Population Hoechst High Intensity Objects (%) [11]: 3%
- Population Membrane Permeable-Phenotype (%) [11]: 1%
- Population Mitochondria Different-Phenotype (%) [11]: 13%
- Population Mitotic Cells (%) [11]: 75%
- Population Normal (%) [11]: 96%
- Population Pyknosed Nuclei (%) [11]: 5%
- Population Tubulin-Different-Phenotype (%) [11]: 10%
- Total Cell Count [11]: 995
- Population Apoptotic (%) [12]: 25%
- Population Fragmented Nuclei (%) [12]: 13%
- Population Healthy Nuclei (%) [12]: 81%
- Population Hoechst High Intensity Objects (%) [12]: 5%
- Population Mitochondria Different-Phenotype (%) [12]: 23%
- Population Normal (%) [12]: 94%
- Population Pyknosed Nuclei (%) [12]: 4%
- Population Tubulin-Different-Phenotype (%) [12]: 19%
- Total Cell Count [12]: 600
